What all share (assay type): functional
For assay [1], the system named is Stenotrophomonas maltophilia. Description: In vitro antibacterial activity against GN 12873 strain of Stenotrophomonas maltophilia. In outline:
(§1)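 MIC by microbroth dilution in Mueller-Hinton broth following NCCLS guidelines.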

The next assay has as its system Escherichia coli. Description: In vitro antibacterial activity against ATCC 25922 strain of Escherichia coli. A digest of the protocol: as §1
Assay [2] relates to Pseudomonas aeruginosa. Description: In vitro antibacterial activity against ATCC 27853 strain of Pseudomonas aeruginosa. In outline: as §1
Assay [3] has as its system Pseudomonas aeruginosa. Description: In vitro antibacterial activity against SG 137 strain of Pseudomonas aeruginosa. A digest of the protocol:
as §1

The next assay relates to Staphylococcus aureus. Description: In vitro antibacterial activity against SG 511 strain of Staphylococcus aureus. A digest of the protocol: as §1
The subject of a further assay is Klebsiella pneumoniae. Put plainly: In vitro antibacterial activity against ATCC 100331 strain of Klebsiella pneumoniae. A digest of the protocol: as §1
In a further assay the test system is Serratia marcescens. Put plainly: In vitro antibacterial activity against SG 621 strain of Serratia marcescens. A digest of the protocol:
as §1

For 11 compounds, MIC results are on record in ChEMBL document CHEMBL1135500, “Highly antibacterial active aminoacyl penicillin conjugates with acylated bis-catecholate siderophores based on secondary diamino acids and related compounds” (2002).

As usually defined, the MIC is the lowest concentration found to suppress growth. Low values mean a more susceptible organism, high ones a less susceptible organism.

Structures are written as SMILES. Values after ≈ are worked out from the molar mass of the structure shown.

In the case of `CC(=O)Oc1cccc(C(=O)Nc2cc(NC(=O)c3cccc(OC(C)=O)c3OC(C)=O)cc(C(=O)NC(C(=O)NC3C(=O)N4C3SC(C)(C)C4C(=O)O)c3ccccc3)c2)c1OC(C)=O` (stereo unspecified), the MIC in assay [1] was 1.56 µg/mL (≈ 1.69 µM); in the assay with Escherichia coli it was 100 µg/mL (≈ 108 µM); with Pseudomonas aeruginosa [2], 3.12 µg/mL (≈ 3.38 µM); in the assay with Pseudomonas aeruginosa [3], 0.4 µg/mL (≈ 0.433 µM); against Staphylococcus aureus, 25 µg/mL (≈ 27.1 µM); with Klebsiella pneumoniae, 3.12 µg/mL (≈ 3.38 µM).

For `COC(=O)Oc1cccc2c(=O)n(-c3cc(C(=O)NC(C(=O)NC4C(=O)N5C4SC(C)(C)C5C(=O)O)c4ccccc4)cc(-n4c(=O)oc5c(OC(=O)OC)cccc5c4=O)c3)c(=O)oc12` (stereo unspecified), the MIC in assay [1] worked out at 0.78 µg/mL (≈ 0.844 µM); in the assay on Serratia marcescens, 12.5 µg/mL (≈ 13.5 µM); against Escherichia coli it was 25 µg/mL (≈ 27.1 µM); in the assay with Pseudomonas aeruginosa [2], 1.56 µg/mL (≈ 1.69 µM); against Pseudomonas aeruginosa [3], 0.2 µg/mL (≈ 0.216 µM); against Staphylococcus aureus, 25 µg/mL (≈ 27.1 µM). For the same compound, 6.25 µg/mL (≈ 6.77 µM) was the least that counted as inhibitory in the assay on Klebsiella pneumoniae (MIC).

As to `COC(=O)Oc1cccc(C(=O)N(CCCn2c(=O)oc3c(OC(=O)OC)cccc3c2=O)C(C)CCC(=O)NC(C(=O)NC2C(=O)N3C2SC(C)(C)C3C(=O)O)c2ccccc2)c1OC(=O)OC` (stereo unspecified), the minimum inhibitory concentration (MIC) in assay [1] stood at 0.4 µg/mL (≈ 0.409 µM); with Serratia marcescens it was 0.1 µg/mL (≈ 0.102 µM); in the assay on Escherichia coli, 1.56 µg/mL (≈ 1.6 µM); against Pseudomonas aeruginosa [2], 3.12 µg/mL (≈ 3.19 µM); against Pseudomonas aeruginosa [3] it was 0.1 µg/mL (≈ 0.102 µM); against Staphylococcus aureus it was 1.56 µg/mL (≈ 1.6 µM). Moreover, the lowest concentration to inhibit growth with Klebsiella pneumoniae (MIC) was 0.2 µg/mL (≈ 0.205 µM).

Regarding `CC(=O)Oc1cccc(C(=O)N(C)CCCN(CC(=O)NC(C(=O)NC2C(=O)N3C2SC(C)(C)C3C(=O)O)c2ccccc2)C(=O)c2cccc(OC(C)=O)c2OC(C)=O)c1OC(C)=O` (stereo unspecified), the MIC in assay [1] came out at 0.02 µg/mL (≈ 0.0218 µM); with Serratia marcescens, 0.05 µg/mL (≈ 0.0545 µM); with Escherichia coli it was 0.02 µg/mL (≈ 0.0218 µM); against Pseudomonas aeruginosa [2], 0.08 µg/mL (≈ 0.0872 µM); against Pseudomonas aeruginosa [3] it was 0.005 µg/mL (≈ 0.00545 µM); in the assay on Staphylococcus aureus, 3.12 µg/mL (≈ 3.4 µM). In the assay on Klebsiella pneumoniae, this compound had an MIC of under 0.005 µg/mL.

Consider `COC(=O)Oc1cccc2c(=O)n(CCC(=O)Nc3cc(NC(=O)CCn4c(=O)oc5c(OC(=O)OC)cccc5c4=O)cc(C(=O)NC(C(=O)NC4C(=O)N5C4SC(C)(C)C5C(=O)O)c4ccc(O)cc4)c3)c(=O)oc12` (stereo unspecified), for which the MIC in assay [1] came to 25 µg/mL (≈ 23.1 µM); against Serratia marcescens, 50 µg/mL (≈ 46.2 µM); in the assay with Escherichia coli, 6.25 µg/mL (≈ 5.78 µM); in the assay on Pseudomonas aeruginosa [2] it was 6.25 µg/mL (≈ 5.78 µM); with Pseudomonas aeruginosa [3], 6.25 µg/mL (≈ 5.78 µM); in the assay on Staphylococcus aureus, 0.4 µg/mL (≈ 0.37 µM). This compound yielded an MIC in the assay on Klebsiella pneumoniae of 6.25 µg/mL (≈ 5.78 µM).

Take `COC(=O)Oc1cc(Br)cc(C(=O)N(C)CCCN(CC(=O)NC(C(=O)NC2C(=O)N3C2SC(C)(C)C3C(=O)O)c2ccccc2)C(=O)c2cc(Br)cc(OC(=O)OC)c2OC(=O)OC)c1OC(=O)OC` (stereo unspecified): the MIC is 0.02 µg/mL (≈ 0.0175 µM) in assay [1]; 0.02 µg/mL (≈ 0.0175 µM) against Serratia marcescens; under 0.005 µg/mL with Escherichia coli; 0.05 µg/mL (≈ 0.0439 µM) with Pseudomonas aeruginosa [2]; under 0.005 µg/mL against Pseudomonas aeruginosa [3]; 6.25 µg/mL (≈ 5.48 µM) in the assay with Staphylococcus aureus. The compound also returned a minimal inhibitory concentration (MIC) in the assay with Klebsiella pneumoniae of under 0.005 µg/mL.

Take `CC(=O)Oc1cccc(C(=O)NCCCCN(CC(=O)NC(C(=O)NC2C(=O)N3C2SC(C)(C)C3C(=O)O)c2ccc(O)cc2)C(=O)c2cccc(OC(C)=O)c2OC(C)=O)c1OC(C)=O` (stereo unspecified): the MIC in assay [1] is 0.005 µg/mL (≈ 0.00535 µM); in the assay on Serratia marcescens, under 0.005 µg/mL; against Escherichia coli, 0.01 µg/mL (≈ 0.0107 µM); against Pseudomonas aeruginosa [2] it was 0.16 µg/mL (≈ 0.171 µM); against Pseudomonas aeruginosa [3], 0.01 µg/mL (≈ 0.0107 µM); with Staphylococcus aureus it was 5 µg/mL (≈ 5.35 µM). Also, the minimum inhibitory concentration (MIC) with Klebsiella pneumoniae was under 0.005 µg/mL.

`COC(=O)Oc1cccc(C(=O)N(CCCCn2c(=O)oc3c(OC(=O)OC)cccc3c2=O)CC(=O)NC(C(=O)NC2C(=O)N3C2SC(C)(C)C3C(=O)O)c2ccccc2)c1OC(=O)OC` (stereo unspecified): the minimum inhibitory concentration (MIC) in assay [1] is 0.04 µg/mL (≈ 0.0421 µM); against Serratia marcescens it was under 0.005 µg/mL; in the assay with Escherichia coli it was 0.01 µg/mL (≈ 0.0105 µM); in the assay on Pseudomonas aeruginosa [2], 0.156 µg/mL (≈ 0.164 µM); against Pseudomonas aeruginosa [3], 0.04 µg/mL (≈ 0.0421 µM); in the assay on Staphylococcus aureus it was 2.5 µg/mL (≈ 2.63 µM). Further, the minimal inhibitory concentration (MIC) with Klebsiella pneumoniae is under 0.005 µg/mL.

On to `CC(=O)Oc1ccc(C(=O)NCCCCN(CC(=O)NC(C(=O)NC2C(=O)N3C2SC(C)(C)C3C(=O)O)c2ccccc2)C(=O)c2ccc(OC(C)=O)c(OC(C)=O)c2)cc1OC(C)=O` (stereo unspecified), for which the minimal inhibitory concentration (MIC) in assay [1] was determined as 50 µg/mL (≈ 54.5 µM); in the assay on Serratia marcescens, 3.12 µg/mL (≈ 3.4 µM); in the assay on Escherichia coli, 0.78 µg/mL (≈ 0.85 µM); against Pseudomonas aeruginosa [2] it was 0.78 µg/mL (≈ 0.85 µM); against Pseudomonas aeruginosa [3], 0.2 µg/mL (≈ 0.218 µM); against Staphylococcus aureus, 0.78 µg/mL (≈ 0.85 µM). In the assay with Klebsiella pneumoniae, this compound displayed a minimum inhibitory concentration (MIC) of 0.4 µg/mL (≈ 0.436 µM).

Turning to `CC(=O)Oc1cccc(C(=O)N(C)CCCN(Cc2ccccc2C(=O)NC(C(=O)NC2C(=O)N3C2SC(C)(C)C3C(=O)O)c2ccccc2)C(=O)c2cccc(OC(C)=O)c2OC(C)=O)c1OC(C)=O` (stereo unspecified), the minimal inhibitory concentration (MIC) in assay [1] is under 0.05 µg/mL; against Serratia marcescens, 0.24 µg/mL (≈ 0.241 µM); with Escherichia coli, 1.56 µg/mL (≈ 1.57 µM); against Pseudomonas aeruginosa [2], 0.4 µg/mL (≈ 0.402 µM); against Pseudomonas aeruginosa [3], 0.04 µg/mL (≈ 0.0402 µM); with Staphylococcus aureus it was 6.25 µg/mL (≈ 6.29 µM). Moreover, in the assay on Klebsiella pneumoniae, inhibition of growth (MIC) required 0.2 µg/mL (≈ 0.201 µM).

On to `COC(=O)Oc1cc(Cl)c(Cl)c(C(=O)N(C)CCCN(CC(=O)NC(C(=O)NC2C(=O)N3C2SC(C)(C)C3C(=O)O)c2ccccc2)C(=O)c2c(Cl)c(Cl)cc(OC(=O)OC)c2OC(=O)OC)c1OC(=O)OC` (stereo unspecified), for which the MIC in assay [1] stood at 0.05 µg/mL (≈ 0.0447 µM); against Serratia marcescens it was 0.05 µg/mL (≈ 0.0447 µM); against Escherichia coli, 0.02 µg/mL (≈ 0.0179 µM); in the assay on Pseudomonas aeruginosa [2], 0.1 µg/mL (≈ 0.0893 µM); against Pseudomonas aeruginosa [3], 0.05 µg/mL (≈ 0.0447 µM); in the assay on Staphylococcus aureus it was 3.12 µg/mL (≈ 2.79 µM). The compound also registered an MIC against Klebsiella pneumoniae of under 0.005 µg/mL.
